Hits are enriched below; roughly 1.9% of the tested compounds scored in any of these assays.
sPLA2-III inh: Blocks human group III sPLA2 activity. inhibition, % at 12.2 µM. Q9NZ20. QFRET BODIPY PC-A2 liposome hydrolysis, fluorescence. 370,000 tested, 0.56% active;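 active means inhibition above mean plus 3 SD of compounds lying within the high and low control bounds, cut at about 19% in these data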;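 further: 0% = median of test compound wells and 100% = no enzyme DMSO wells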
procasp3 activ: activates human procaspase-3; recombinant procaspase-3 D3A, Ac-DEVD-pNA absorbance 405 nm; activation, % at 8.5 µM; 330,000 tested, 0.11% active; AID 463141;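 active means activation above the mean of all tested compounds plus 3 SD, cut at about 21% in these data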;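 further: 0% = DMSO alone and 100% = DMSO wells spiked with extra 5 µM PC-3 D3A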
Target sequence (P42574 whole entry D9A/D28A/D175A): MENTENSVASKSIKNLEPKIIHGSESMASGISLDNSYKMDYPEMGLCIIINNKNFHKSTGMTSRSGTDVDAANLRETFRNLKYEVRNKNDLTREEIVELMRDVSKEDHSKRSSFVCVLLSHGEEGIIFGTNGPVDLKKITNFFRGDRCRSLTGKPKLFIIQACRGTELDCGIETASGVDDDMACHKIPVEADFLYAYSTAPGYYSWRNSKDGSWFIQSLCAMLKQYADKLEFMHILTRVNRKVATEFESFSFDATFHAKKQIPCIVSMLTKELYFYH
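Compound: 8.5 µM single point, 0.8% DMSO / Material: Autoprocessing-dead procaspase-3 D3A mutant enzyme / Timing: 1 h preincubation plus 2 h reaction at 25 °C / Medium: Zinc-free HEPES/NaCl buffer with 0.01% Triton X-100 at pH 7.4 / Technique: 405 nm absorbance of p-nitroaniline, reads at 0 and 120 min / Repeats: one well per compound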
procasp7 counter: activates human procaspase-7, counter-screen for procaspase-3 activators. P55210. recombinant procaspase-7, Ac-DEVD-pNA absorbance 405 nm; D23A/D198A/D206A triple mutant, cannot self-cleave; scale: DMSO 0, 5 µM enzyme 100. activation, % at 8.5 µM. 330,000 tested, 0.093% active;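 active means percent activation above the screen-wide mean plus 3 SD, cut at about 25% in these data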
Target sequence (P55210 whole entry D23A/D198A/D206A): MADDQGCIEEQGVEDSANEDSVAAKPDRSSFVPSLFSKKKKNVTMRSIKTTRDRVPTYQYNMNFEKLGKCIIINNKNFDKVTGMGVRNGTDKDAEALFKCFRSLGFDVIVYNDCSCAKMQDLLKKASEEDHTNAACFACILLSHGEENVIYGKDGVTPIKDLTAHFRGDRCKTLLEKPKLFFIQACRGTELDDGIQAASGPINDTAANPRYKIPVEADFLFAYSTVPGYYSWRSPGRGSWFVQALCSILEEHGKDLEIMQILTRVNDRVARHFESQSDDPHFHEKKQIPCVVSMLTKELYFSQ
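Material: Procaspase-7 triple mutant (PC-7 D3A) | Quantity: 2 µM procaspase-7 mutant as dispensed | Reagent: DEVD-pNA substrate | Times: 1 h preincubation, 2 h reaction | Technique: 405 nm absorbance of p-nitroaniline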
PLCb3 inh: blocks human PLC-beta3 enzyme activity | Q01970 | Purified PLC-beta3, fluorogenic substrate, fluorescence | inhibition, % at 12.2 µM | 370,000 tested, 0.18% active | AID 720704;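 further: 0% = median of compound wells on plate and 100% = full blocker control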
Arrestin-AP2 inh: inhibitors of human beta-arrestin and AP2 interaction; AID 504490; 340,000 tested, 0.31% active; inhibition, % at 10 µM; FITC-arrestin peptide / GST-AP2 beads, flow cytometry; AP2 beta2 appendage carries R879A mutation;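 active means inhibition above a set limit, near 3 SD of compounds lacking own fluorescence, cut at about 54% in these data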;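 further: plate controls were DMSO wells for no effect and 5 µM unlabelled arrestin peptide for full effect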
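System: GST-AP2 R879A glutathione beads; medium: PBS, Tween 20 0.05%, BSA 0.1%; reagent: fluorescein-tagged arrestin peptide at 50 nM final; schedule: pre-incubation 12 min, peptide binding 1 h, room temperature; detection: flow cytometry, FL1 (488/535 nm); read-out: inhibition as reduced fluorescein signal on beads, percent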
PLC-gamma1 inh: inhibitors of human phospholipase C gamma1; P19174; purified PLC-gamma1, fluorogenic substrate, fluorescence; inhibition, % at 12.2 µM; 370,000 tested, 0.84% active; AID 720700; in the data active means inhibition above about 9.5%
PLCgamma1 ctr: counter-screen for PLC-beta3 inhibitors: inhibitors of human PLC-gamma1 | AID 743258 | inhibition, % at 12.3 µM | purified PLC-gamma1, fluorogenic substrate, fluorescence | shares compounds with PLC-gamma1 inh | 3,300 tested, 3.1% active; in the data active means inhibition above about 9.5%
PLCbeta3 conf: human PLC-beta3 inhibition, confirmation | AID 743261 | purified PLC-beta3, fluorogenic substrate fluorescence | inhibition, % at 12.3 µM | shares compounds with PLC-gamma1 inh | 3,300 tested, 1% active
The depositor's hits bear a star; . = not tested or not shown. Unless noted, no stated cut-off is given here; in the data, active means inhibition above about 11%; inactive means the rest.

SMILES	sPLA2-III inh	procasp3 activ	procasp7 counter	PLCb3 inh	Arrestin-AP2 inh	PLC-gamma1 inh	PLCgamma1 ctr	PLCbeta3 conf
COc1ccc(NS(=O)(=O)c2ccc(C(=O)NCC3(N4CCOCC4)CCCCC3)cc2)cc1	-24	10	0	3	-8	9	.	.
CC(=O)Nc1ccc(S(=O)(=O)Nc2nc3ccccc3nc2Nc2ccc(O)cc2)cc1	-15	11	12	-64	-8	-36	.	.
C=CCC[C@H](Cc1ccc(F)cc1)C(=O)OC[C@@H](Cc1c[nH]c2ccccc12)NC(=O)[C@H](CC=C)CC(=O)N(CCO)Cc1ccccc1	-96	1	5	5	-10	12*	-6	-2
S=C(NCCCNC(=S)Nc1ccccc1)Nc1ccccc1	13	-8	-6	4	11	13*	-7	-5
O=C(CN1C(=O)/C(=C/c2ccco2)SC1=S)Nc1ccc(O)c(C(=O)O)c1	-17	-9	-14	-26	10	46*	36*	-17
CCCNC(=O)C1(C)CCCN(C(=O)COc2ccc(Cl)cc2Cl)C1 (stereo not drawn)	-7	.	.	9	.	5	.	.
N=c1sccn1CC(=O)NC(=O)NC1CCCC1	10	-1	5	4	38	17*	3	4
N#Cc1c(NC(=O)C2CC(c3ccccc3O)=NO2)sc2c1CCC2 (stereo not drawn)	10	1	-8	0	18	14*	-4	-2
S=C(Nc1ccccc1Cl)N1CCC(c2ccccc2)C1 (stereo not drawn)	7	5	-4	-1	20	10*	-2	2
CC(C)(C)OC(=O)[C@H]1[C@H](c2ccc([N+](=O)[O-])cc2)C2(C(=O)c3ccccc3C2=O)C2c3ccccc3C=NN21 (stereo partly drawn)	-11	-2	-1	1	33	3	.	.
CC1CC1C(=O)Nc1ccc(S(=O)(=O)N2CCCCC2)cc1 (stereo not drawn)	-5	.	.	6	34	-2	.	.
Cc1ccc(NC(=S)NCc2ccccc2)cc1S(=O)(=O)N1CCCCC1	-7	-5	0	9	-7	14*	5	8
O=C(NNC(=S)NC(=O)c1ccco1)c1ccc(F)cc1	7	-9	-14	-6	-20	-1	.	.
O=C(CN1CCCC1)NCC12CC3CC(CC(C3)C1)C2	0	-6	5	8	6	11*	-1	1
Cc1ccccc1Nc1nc(N)nc(COC(=O)[C@@H](NC(=O)c2c(F)cccc2F)C(C)C)n1	6	2	4	-8	1	-2	.	.
c1csc(CNCCN2CCOCC2)c1	13	-5	-10	1	11	12*	-6	-3
O=C(O)c1cccc2cccc(-c3c4ccc(=O)c(O)c-4oc4c(O)c(O)ccc34)c12	9	.	.	-6	54	39*	28*	-6
COc1cc(-c2c(C(=O)c3ccccc3)[nH]c(N)c2C(N)=O)ccc1F	10	.	.	-2	.	2	.	.
COc1cc(OC)c(C2CC(=O)N3CN(C)CSC3=C2C#N)cc1OC (stereo not drawn)	6	-19	-29	-19	1	-8	.	.
OCCN(Cc1ccccc1)CC(O)COc1ccc(-c2ccccc2)cc1 (stereo not drawn)	-26	4	16	6	4	13*	-2	-3
COC(=O)C(C(=O)OC)[C@H]1C=C[C@@H](C(=O)NS(=O)(=O)c2ccc(C)cc2)N(C(C)=O)C1	5	.	.	0	.	81*	76*	-4
O=c1[nH]c(C2CCN(S(=O)(=O)c3ccccc3)CC2)nc2c1nnn2Cc1ccc2c(c1)OCCO2	-34	10	-3	-3	0	10*	-3	-1
O=C1c2ccccc2C(=O)N1CCCCN(C(=O)c1cc([N+](=O)[O-])cc([N+](=O)[O-])c1)c1ccc(Cl)cc1	-5	-2	-4	2	6	1	.	.
COc1ccc(CNc2nc3c(c(=O)n(Cc4ccc(Cl)cc4)c(=O)n3C)n2C)cc1	11	1	-7	3	29	10*	0	-6
Cn1c(=O)oc2cc(S(=O)(=O)N3CCN(c4ccccc4)CC3)ccc21	1	-1	7	4	7	11*	7	2
SMILES	sPLA2-III inh	procasp3 activ	procasp7 counter	PLCb3 inh	Arrestin-AP2 inh	PLC-gamma1 inh	PLCgamma1 ctr	PLCbeta3 conf
C/C(CC(=O)Nc1ccccn1)=N\NC(=O)c1cnccn1	0	-11	1	-28	-11	-15	.	.
COc1cc2[nH]c(=O)n(C3CCCCC3)c(=O)c2cc1OC	3	3	-2	14*	-3	13*	-7	-3
CN1CCN(S(=O)(=O)c2ccc(Cl)c(C(F)(F)F)c2)CC1	-4	.	.	2	-6	4	.	.
OC1CCN(Cc2ccc3ccccc3c2)CC1	-4	.	.	-3	0	0	.	.
N#C/C(=C\c1ccc(OCc2ccc(Br)cc2)cc1)C(=O)Nc1cccc(C(=O)O)c1	8	-6	-6	-6	-6	-1	.	.
COc1ccccc1-c1cnnc(N/N=C/c2ccc(-c3cccc(Br)c3)o2)n1	10	-1	8	1	3	12*	8	5
CCOC(=O)CC[C@@]1(C(=O)OCC)C[C@@H](CC(=O)NCc2cccc3ccccc23)C(=O)N2CCCC=C21	-2	.	.	-1	.	-2	.	.
CCC(C)[C@H]1CNCCN1CCc1cccc2ccccc12 (stereo partly drawn)	9	3	-1	8	1	11*	-5	0
O=C(Nc1ccc(C(O)c2ccccc2)cc1)[C@@H]1O[C@H](CO)[C@H](O)[C@H](O)[C@H]1O (stereo partly drawn)	13	.	.	8	.	14*	-7	-2
CC1CCCCN1C(=O)CSc1nc2ccccc2n1CC(=O)N1CCc2ccccc21 (stereo not drawn)	-2	-1	-10	7	5	9.6*	1	1
O=C(c1ccc2snnc2c1)N1CCN(c2ccccn2)CC1	13	1	-11	6	-2	15*	-5	0
CC1Oc2ccccc2N(CC(=O)NCCCN2CCOCC2)C1=O (stereo not drawn)	5	6	4	-5	19	1	.	.
CCc1ccccc1S(=O)(=O)Cc1ccc(C(=O)NCc2cccs2)o1	-4	0	3	1	-4	-2	.	.
Cc1ccc(C(=O)Nc2nc(-c3ccccn3)cs2)o1	7	1	-2	-22	-2	-11	.	.
CCOc1cc(C)c(Cl)cc1S(=O)(=O)NC1CC(C)(C)NC(C)(C)C1	0	1	4	6	-10	10*	-8	-4

Compound activity: PubChem BioAssay, several laboratories
